Measurements reported in BindingDB's records for doi:10.1021/jm049559q (Tibotec, 2005).

Each compound was assayed against Integrase (Human immunodeficiency virus 1, UniProt Q7ZJM1) (assay: Log of inhibitory concentration against human immunodeficiency virus type 1 integrase).
How it was run: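 Strand transfer ELISA using recombinant His-tagged HIV-1 integrase expressed in E. coli BL21(DE3). 20 nM biotinylated processed viral DNA substrate is preincubated with 300 nM integrase for 5 min at 37 °C. Serial compound dilutions and 50 nM target DNA are then added in 20 mM Hepes pH 7.5, 25 mM NaCl, 5 mM MnCl2, 2 mM DTT, 50 µg/mL BSA and incubated 2 h at 37 °C. Products are captured on streptavidin plates, detected with anti-FITC peroxidase antibody and read by chemiluminescence.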

Sequence of Integrase (Q7ZJM1 whole entry): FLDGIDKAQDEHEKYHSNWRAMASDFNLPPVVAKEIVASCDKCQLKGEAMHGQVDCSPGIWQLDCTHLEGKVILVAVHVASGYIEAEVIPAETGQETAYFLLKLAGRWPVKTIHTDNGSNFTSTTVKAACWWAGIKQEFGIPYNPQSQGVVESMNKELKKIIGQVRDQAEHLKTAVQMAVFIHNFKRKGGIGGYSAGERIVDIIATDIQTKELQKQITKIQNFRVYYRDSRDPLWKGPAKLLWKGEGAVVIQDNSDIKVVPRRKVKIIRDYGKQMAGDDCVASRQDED

SMILES	IC50 [nM]
O=c1c2[nH]cc[nH]c2c(=O)c2c(=O)n(Cc3cccc(F)c3)c(=O)c12	562
O=c1c2[nH]cc[nH]c2c(=O)c2c(=O)n(CCc3ccccc3)c(=O)c12	2040
O=c1c2[nH]cc[nH]c2c(=O)c2c(=O)n(Cc3ccc4c(c3)OCO4)c(=O)c12	562
O=c1c2[nH]cc[nH]c2c(=O)c2c(=O)n(Cc3cccc(C(F)(F)F)c3)c(=O)c12	427
COc1ccc(Cn2c(=O)c3c(=O)c4[nH]cc[nH]c4c(=O)c3c2=O)c(OC)c1	427

More lines, now with the values ahead:

IC50 [nM]	SMILES
2040	O=c1c2[nH]cc[nH]c2c(=O)c2c(=O)n(Cc3ccc(OC(F)(F)F)cc3)c(=O)c12
427	COc1cccc(Cn2c(=O)c3c(=O)c4[nH]cc[nH]c4c(=O)c3c2=O)c1OC
1410	O=c1c2[nH]cc[nH]c2c(=O)c2c(=O)n(CCc3ccc4c(c3)OCO4)c(=O)c12
417	O=c1c2[nH]cc[nH]c2c(=O)c2c(=O)n(Cc3ccc(Cl)cc3)c(=O)c12
417	O=c1c2[nH]cc[nH]c2c(=O)c2c(=O)n(Cc3ccc(F)cc3)c(=O)c12
562	COc1ccc(Cn2c(=O)c3c(=O)c4[nH]cc[nH]c4c(=O)c3c2=O)cc1
